High-throughput results: PubChem, Johns Hopkins Ion Channel Center
TRPC4 PAM – allosterically enhances the mouse TRPC4 cation channel. Q9QUQ5. HEK293 TRPC4beta/mu-opioid, DAMGO EC20, Fluo-4 Ca2+ flux; stronger effect = higher value. B-score at 10 µM. 310,000 tested, 0.42% active;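 active = B-score of calcium response area above 5 SD of library B-scores, with initial fluorescence ratio within 5 SD of library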;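 note: B-score of integrated fluorescence ratio over time as area under calcium response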
TRPC4 inh – inhibitors of mouse TRPC4 channel. B-score at 10 µM. Q9QUQ5. 300,000 tested, 0.39% active. AID 2247. HEK293 TRPC4beta/mu-opioid, DAMGO-evoked Fluo4 calcium flux; stronger effect = lower value;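 active = B-score over 3 SD under the library average, no early fluorescence shift, positive overall ratio signal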
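Assay system: HEK293 cells with stable TRPC4beta plus mu-opioid receptor expression. Dosing: single dose. Measured by: Fluo4 Ca2+ flux fluorescence. Also added: DAMGO in two steps, submaximal then maximal. Read-out: B score from integrated Fluo4 fluorescence ratio.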
TRPC6 inh – mouse TRPC6 channel inhibition | Q61143 | HEK293-TRPC6, membrane potential dye, ACh-evoked depolarization; stronger effect = lower value | B-score at 10 µM | 310,000 tested, 1.1% active;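 active = B-score under library mean minus 3 SD, initial fluorescence not abnormally high, positive integrated signal ratio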;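 note: B-score derived from integrated fluorescence ratio over the kinetic read; more negative B-score means stronger inhibition of depolarization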
Kir21 inh – inhibitors of mouse Kir2.1 inward-rectifier potassium channel; B-score at 10 µM; 310,000 tested, 0.85% active; HEK293-Kir2.1, FluxOR thallium flux fluorescence; stronger effect = lower value; P35561;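 active = fluorescence ratio B-score at or below minus 3 SD of library scores, with starting-brightness B-score within 2 SD, cut at about -4.2 in these data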;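 note: channel flux triggered by added potassium and thallium sulfate stimulus; B-score of peak minus minimum fluorescence over baseline after thallium stimulus; more negative B-score means stronger Kir2.1 block with less thallium influx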
Target sequence (P35561 whole entry, looked up): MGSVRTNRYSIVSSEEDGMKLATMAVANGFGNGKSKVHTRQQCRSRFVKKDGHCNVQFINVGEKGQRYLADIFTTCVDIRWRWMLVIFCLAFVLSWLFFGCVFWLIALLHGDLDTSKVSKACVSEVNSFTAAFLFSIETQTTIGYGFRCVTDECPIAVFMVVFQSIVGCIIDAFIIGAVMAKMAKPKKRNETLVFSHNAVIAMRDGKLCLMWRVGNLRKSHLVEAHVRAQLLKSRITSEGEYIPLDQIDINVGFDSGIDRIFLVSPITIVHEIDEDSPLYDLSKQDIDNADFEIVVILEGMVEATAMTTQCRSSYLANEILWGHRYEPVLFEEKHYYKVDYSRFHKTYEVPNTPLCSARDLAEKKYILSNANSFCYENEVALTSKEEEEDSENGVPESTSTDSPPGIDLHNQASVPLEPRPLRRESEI
TRPC4 agonist – opens the mouse TRPC4 cation channel; 310,000 tested, 0.49% active; HEK293 TRPC4beta/mu-opioid, Fluo4 calcium fluorescence; stronger effect = higher value; B-score at 10 µM; Q9QUQ5; AID 2237;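 active = B-score above 5 SD of library B-scores, and initial fluorescence ratio not above library mean plus 5 SD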;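 note: positive B-score marks a calcium rise read as TRPC4 activation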
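System – HEK293 cells stably co-expressing mouse TRPC4beta and mu-opioid receptor · Signal – Fluo4 calcium-sensitive dye fluorescence, kinetic, 1 Hz baseline · Benchmarks – buffer (low) and maximal DAMGO (high) · Read-out – B score of integrated fluorescence ratio per well · Incubation – dye loading 45 min room temperature, 110 s kinetic read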
TRPC6 act – activates the mouse TRPC6 cation channel; HEK293-TRPC6 membrane potential dye fluorescence; stronger effect = higher value; Q61143; 310,000 tested, 0.13% active; B-score at 10 µM;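 active = B-score of the integrated fluorescence ratio above library mean plus 3 SD, and starting fluorescence ratio within library mean plus 5 SD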;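 note: higher score means more depolarization so channel activation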
TRPC4 sel inh 2 – second check of whether TRPC6 inhibitors also affect mouse TRPC4 | shares compounds with TRPC6 inh | HEK293 TRPC4/MOR, membrane potential dye fluorescence; channel activated by saturating DAMGO dose | inhibition, % at 10 µM | 920 tested, 42% active;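 active = compounds whose fluorescence signal differed from control wells by over 3 SD, either direction, in both duplicate plates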
TRPC4 spec – tests whether TRPC6 inhibitors also affect mouse TRPC4 | shares compounds with TRPC6 inh | HEK293 TRPC4/mu-opioid, membrane potential fluorescence | activity change, negative = inhibition, % at 10 µM | 920 tested, 61% active;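 active = rise or fall in signal beyond 3 SD of buffer-only wells in both replicate plates, either sign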;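 note: integrated kinetic ratio of fluorescence range over baseline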
HEK293 MPD ctr 2-1 – second check of TRPC6 inhibitor effects in parental HEK293 cells | shares compounds with TRPC6 inh | 920 tested, 31% active | signal change vs control, % at 10 µM | parental HEK293 membrane potential dye fluorescence; maximal acetylcholine challenge after compound addition;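 active = membrane potential signal moving either way by over 3 SD of the maximum-effect control, in both duplicate plates, meaning non-specific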
HEK293 MPD ctr-1 – checks TRPC6 inhibitor effects in parental HEK293 cells; AID 2780; parental HEK293 membrane potential dye fluorescence; 920 tested, 60% active; membrane potential signal change, % at 10 µM; shares compounds with TRPC6 inh;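 active = membrane potential signal shifting up or down by more than 3 SD of buffer-only wells, on both duplicate plates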
HEK293 MPD ctr-2 – checks TRPC6 modulator effects in parental HEK293 cells; shares compounds with TRPC6 inh; 2,400 tested, 51% active; membrane potential dye fluorescence; membrane potential signal change, % at 10 µM;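 active = membrane potential signal moves up or down beyond 5 SD from buffer-only wells, on both duplicate plates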
HEK293 MPD ctr 2-2 – second counter-screen for TRPC6 modulators: effect in parental HEK293 cells; membrane potential dye fluorescence; after compound, maximal acetylcholine stimulation; AID 488926; 2,400 tested, 14% active; shares compounds with TRPC6 inh; inhibition, % at 10 µM;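 active = membrane potential signal drops by more than 5 SD from the mean control signal, in both duplicate plates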;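 note: plate controls were acetylcholine ECmax control wells for no effect and buffer only wells for full effect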
TRPC4/MOR mod – selectivity of TRPC6 modulators against mouse TRPC4; shares compounds with TRPC6 inh; HEK293 TRPC4/mu-opioid, membrane potential fluorescence; percent change from control (negative = decrease, positive = increase), % at 10 µM; 2,400 tested, 69% active; AID 488927;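 active = membrane potential signal moved up or down beyond 5 SD of buffer control wells, in both duplicate plates, actives on both sides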;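 note: plate controls were assay buffer wells for no effect and DAMGO maximal-effect wells for full effect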
TRPC4/MOR inh 2 – second selectivity test of TRPC6 modulators against mouse TRPC4 | HEK293 TRPC4/mu-opioid, membrane potential dye fluorescence; stimulated with maximal-effect DAMGO | inhibition, % at 10 µM | 2,400 tested, 55% active | shares compounds with TRPC6 inh | AID 488928;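 active = drop in membrane potential signal beyond 5 SD of the control wells in both duplicate plates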;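 note: TRPC4 counter screen for TRPC6 hits run under conditions tuned for TRPC6 not TRPC4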
TRPC6 inh conf – mouse TRPC6 inhibitor confirmation. shares compounds with TRPC6 inh. HEK293-TRPC6, membrane potential dye, ACh-evoked depolarization. inhibition, % at 10 µM. 3,300 tested, 43% active. AID 488960;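 active = fluorescence ratio falls more than 5 SD below the full-stimulation control mean, in both duplicate runs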;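 note: integrated fluorescence ratio of peak minus minimum over baseline after agonist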
TRPC6 act confirm – confirmation of mouse TRPC6 activators; shares compounds with TRPC6 inh; HEK293-TRPC6 membrane potential dye fluorescence, FDSS; activation, % at 10 µM; 2,800 tested, 11% active; AID 488961;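 active = ratio signal rise beyond 5 SD above unstimulated control wells' mean, seen in both duplicate runs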;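 note: plate controls were buffer EC0 wells for no effect and acetylcholine ECmax response for full effect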
* hit, by the source's call; i = inactive; x = no result given. This is a sample that favours compounds with a hit; in the whole collection about 2.9% have one here.

SMILES	TRPC4 PAM	TRPC4 inh	TRPC6 inh	Kir21 inh	TRPC4 agonist	TRPC6 act	HEK293 MPD ctr-2	HEK293 MPD ctr 2-2	TRPC4/MOR mod	TRPC4/MOR inh 2	TRPC6 inh conf	TRPC6 act confirm	others
CCOc1ccc(/C=C/C(=O)OC(C)C(=O)NC2CCCCC2C)cc1OC (stereo unspecified)	i	i	i	-0.02	i	i	x	x	x	x	x	x
COc1ccc(NC(=O)c2cc(C)on2)cc1	i	i	i	0.12	i	i	x	x	x	x	x	x
Cc1c(OCC(=O)N2C[C@H]3C[C@@H](C2)c2cccc(=O)n2C3)ccc2c3c(c(=O)oc12)CCCC3	i	i	-7*	1.7	i	i	x	x	x	x	77%*	x	TRPC4 sel inh 2=i;TRPC4 spec=5.1%*;HEK293 MPD ctr 2-1=17%*;HEK293 MPD ctr-1=5.9%*
C[N+]1(CC#CC(O)(c2ccccc2)c2ccccc2)CCCC1	i	i	-7.3*	-0.14	i	i	x	x	x	x	91%*	i	TRPC4 sel inh 2=i;TRPC4 spec=i;HEK293 MPD ctr 2-1=-27%*;HEK293 MPD ctr-1=i
O=C(CSc1nnc(-c2ccccc2)n1CC1CCCO1)N1CCCC1 (stereo unspecified)	i	i	i	0.54	i	i	x	x	x	x	x	x
COc1ccc(OCC(O)CN2CCC(CN3C(=O)c4cccc5cccc(c45)C3=O)CC2)cc1 (stereo unspecified)	i	i	i	-1.4	i	i	x	x	x	x	x	x
COc1ccc(CCNC(=O)c2ccccc2SC)cc1	i	i	i	-0.11	i	i	x	x	x	x	x	x
CN(C)CCN(C(=O)c1cccs1)c1nc2cc3c(cc2s1)OCCO3	i	i	-8*	-0.06	i	i	x	x	x	x	96%*	i	TRPC4 sel inh 2=44%*;TRPC4 spec=-18%*;HEK293 MPD ctr 2-1=i;HEK293 MPD ctr-1=-230%*
O=C(NC(=S)N1CCCCC1)C12CC3CC(CC(C3)C1)C2	i	i	i	-2.7	i	i	x	x	x	x	x	x
O=C(c1ccco1)N1CCN(C(=O)c2ccccc2Oc2ccccc2)CC1	i	i	-8.1*	-1.6	i	i	x	x	x	x	62%*	x	TRPC4 sel inh 2=i;TRPC4 spec=13%*;HEK293 MPD ctr 2-1=i;HEK293 MPD ctr-1=6.7%*
COC(=O)c1ccc(NC(=O)CCN2C(=O)CSC2=O)cc1	i	i	i	-0.44	i	i	x	x	x	x	x	x
COc1cc(NC(=O)CC2NCCNC2=O)cc(OC)c1 (stereo unspecified)	i	i	-6.1*	0.35	i	i	i	i	i	i	i	i
Nc1c2c(nc3ccccc13)N(C1CCCCC1)CC2	i	-6*	-12*	-0.29	i	i	x	x	x	x	109%*	i	TRPC4 sel inh 2=27%*;TRPC4 spec=-28%*;HEK293 MPD ctr 2-1=-2.5%*;HEK293 MPD ctr-1=-388%*
Fc1cccc(Cc2noc(CN3CCCN(C4Cc5ccccc5C4)CC3)n2)c1	i	i	-5.1*	-0.69	i	i	202%*	i	28%*	70%*	46%*	x
CCN(CC)CCNc1cc(C)nc2c1C(=O)C(=O)C=C2N1CCCCC1	i	i	-7.5*	3.9	i	i	-274%*	i	-46%*	39%*	i	i
Cc1ccccc1C(=O)c1cccn1CC(=O)NCc1ccccc1	i	i	i	-0.69	i	i	x	x	x	x	x	x
CCOC(=O)c1c(NC(=O)c2c(C(=O)O)cccc2[N+](=O)[O-])sc2c1CCCC2	i	i	i	1.4	i	30*	194%*	i	31%*	i	i	116%*
Cc1nn(C)c(Cl)c1CN1CCCC(CCC(=O)NCc2ccccc2F)C1 (stereo unspecified)	i	i	i	-0.42	i	i	x	x	x	x	x	x
CC(C)NCC(O)Cn1c2c(c3ccccc31)CCc1c-2cnn1-c1ccccc1 (stereo unspecified)	i	i	-10*	-6.1*	i	i	x	x	x	x	85%*	i	TRPC4 sel inh 2=28%*;TRPC4 spec=-23%*;HEK293 MPD ctr 2-1=40%*;HEK293 MPD ctr-1=-326%*
COP(=O)(OC)c1nc(-c2cccc3ccccc23)oc1N1CCCCC1	i	i	i	-0.31	i	i	x	x	x	x	x	x
COc1ccc(/C=N/NC(=O)c2nn(-c3ccc(Cl)cc3)c(=O)c3c(N)scc23)cc1	i	i	-6*	1.4	i	i	-77%*	i	-22%*	36%*	i	i
CCCC(CCC(=O)NC1CCCCC1)C(=O)O (stereo unspecified)	i	i	i	0.13	i	i	x	x	x	x	x	x
COc1ccc(S(=O)(=O)Nc2cc(S(=O)(=O)c3ccccc3)c(O)cc2C)cc1	i	i	i	-0.01	i	i	x	x	x	x	x	x
CCCn1c2ccccc2c2cnn(CC(=O)NCCCN3CCN(c4ccccc4)CC3)c(=O)c21	i	i	-5.3*	-4.6*	i	i	134%*	i	8.0%*	74%*	i	x
